Laboratory results as given in ChEMBL document CHEMBL5033998, “Discovery of DDO-2213 as a Potent and Orally Bioavailable Inhibitor of the WDR5-Mixed Lineage Leukemia 1 Protein-Protein Interaction for the Treatment of MLL Fusion Leukemia” (J Med Chem, 2021).
Calls of active or inactive are those of the source. No cut-off for these calls is given here.

How the values were obtained:
MV4-11 [1] = assay: Antitumor activity against human MV4-11 cells xenografted in Balb/c nude mouse assessed as tumor weight inhibition at 40 mg/kg, po administered daily for 21 days relative to control; assay type: functional; conditions: MV4-11, po, 504 h, time 21 day
How it was run: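 MV4-11 flank xenografts (~5 × 10^6 cells) in female BALB/c nude mice, 6 per group; daily oral dosing (40, 80, 120 mg/kg) or saline vehicle for 21 days, then tumors excised and weighed.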

[2] = Metabolic stability in human liver microsomes assessed as clearance at 1 uM in presence of NADPH by LC-MS/MS analysis; assay type: ADME, Microsome
How it was run: (§1)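 Compound at 1 μM preincubated 5 min at 37 °C with human or rat liver microsomes (0.7 mg/mL) in 100 mM PBS pH 7.4; reaction started with 1 mM NADPH.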

MV4-11 [3] = assay: Antitumor activity against human MV4-11 cells xenografted in Balb/c nude mouse assessed as tumor growth inhibition at 80 mg/kg, po administered daily for 21 days relative to control; assay type: functional; conditions: MV4-11, po, 504 h, time 21 day, read-out: TGI
How it was run: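 Female BALB/c nude mice (6–8 weeks) given ~5 × 10^6 MV4-11 cells in 0.2 mL PBS into the flank; at 100–150 mm3 randomized (6/group) to vehicle (0.9% saline) or 40, 80, 120 mg/kg oral (hydrochloride salt) daily for 21 days. Volume = length × width²/2 every other day; GI% = [1 − (TVt − TV0)/(CVt − CV0)] × 100%.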

[4] = Half life in Sprague-Dawley rat at 10 mg/kg, po measured upto 24 hrs by LC-MS/MS analysis; assay type: ADME, organism-based; conditions: in vivo
How it was run: (§2)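 Male SD rats, 6–8 weeks, 220 ± 30 g; single oral dose 10 mg/kg (n = 3). Plasma sampled at 0, 0.25, 0.5, 1, 2, 4, 6, 8 and 24 h, stored at −80 °C, quantified by LC-MS/MS; parameters reported as mean ± SEM.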

[5] = target: Protein arginine N-methyltransferase 5 (Homo sapiens, UniProt O14744); assay: Inhibition of PRMT5 (unknown origin) assessed as effect on H3R8/H4R3 methylation incubated for 30 mins by Alphascreen assay
How it was run: (§3)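 AlphaScreen: enzyme, SAM and compound mixed in 10 mM PBS for 30 min at room temperature; acceptor beads and substrate antibody added, 30 min at room temperature, then streptavidin donor beads; read on AlphaScreen reader.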

[6] = target: T1, Histone-lysine N-methyltransferase 2A (Homo sapiens, UniProt Q03164); assay: Inhibition of MLL1 (unknown origin) in human MV4-11 cells assessed as decrease in Meis1 mRNA level at 1 to 10 uM measured after 7 days by RT-PCR analysis; assay type: cell-based
How it was run: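 MV4-11 cells treated 7 days at 0, 1, 2.5, 5, 10 μM; total RNA extracted with TRIzol and Hoxa9/Meis1 transcripts measured by quantitative RT-PCR, in triplicate (n = 3); Student's t-tests.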

[7] = Metabolic stability in rat liver microsomes assessed as clearance at 1 uM in presence of NADPH by LC-MS/MS analysis; assay type: ADME, Microsome; how it was run: as §1
[8] = target: T2, N-lysine methyltransferase KMT5A (Homo sapiens, UniProt Q9NQR1); assay: Inhibition of SET8 (unknown origin) assessed as effect on H4K20 methylation incubated for 30 mins by Alphascreen assay; how it was run: as §3
T2 sequence (Q9NQR1 whole entry): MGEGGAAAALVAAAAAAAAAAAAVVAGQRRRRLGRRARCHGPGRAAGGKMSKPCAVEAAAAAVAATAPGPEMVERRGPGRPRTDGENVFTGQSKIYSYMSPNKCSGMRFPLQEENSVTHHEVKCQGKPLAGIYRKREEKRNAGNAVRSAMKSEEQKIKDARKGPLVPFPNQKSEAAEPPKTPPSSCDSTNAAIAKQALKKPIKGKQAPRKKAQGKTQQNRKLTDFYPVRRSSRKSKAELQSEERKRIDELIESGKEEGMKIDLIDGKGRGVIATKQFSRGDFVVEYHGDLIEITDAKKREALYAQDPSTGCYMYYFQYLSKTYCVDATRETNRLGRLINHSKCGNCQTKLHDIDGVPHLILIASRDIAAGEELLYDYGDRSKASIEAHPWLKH

[9] = target: Histone-lysine N-methyltransferase 2A/WDR5 (Homo sapiens, UniProt P61964); assay: Inhibition of MLL1-WDR5 (unknown origin) protein-protein interaction using Thr-FAM as probe by fluorescence polarization competition assay
How it was run: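 Competitive FP with WDR5 and 10mer-Thr-FAM probe in 100 mM KH2PO4, 25 mM KCl, 0.01% Triton X-100, pH 6.5; read at λex 485 ± 25 nm, λem 535 ± 25 nm. IC50 from three independent replicates ± SD.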

[10] = MRT in Sprague-Dawley rat at 2 mg/kg, iv measured upto 24 hrs by LC-MS/MS analysis; assay type: ADME, organism-based; conditions: in vivo
[11] = AUC (0 to infinity) in Sprague-Dawley rat at 10 mg/kg, po measured upto 24 hrs by LC-MS/MS analysis; assay type: ADME, organism-based; parameters: route oral, dose 10 mg/kg, time <=24; conditions: in vivo; how it was run: as §2
[12] = target: T1, Histone-lysine N-methyltransferase 2A; assay: Inhibition of MLL1 (unknown origin) histone methyltransferase activity assessed as inhibition of H3K4 methylation incubated for 30 mins by chemiluminescence assay
HUVEC = assay: Antiproliferative activity against human HUVEC cells assessed as cell viability incubated for 72 hrs by CCK8 assay; assay type: cell-based
How it was run: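 Cells seeded at 3000–6000 per well, exposed to inhibitor at several concentrations for 72 h; viability read with CCK8 kit. MV4-11 and K562 grown in modified IMDM + 10% FBS, pen/strep; MOLM-13 in RPMI-1640 + 10% FBS; HUVEC in modified DMEM + 10% FBS; 37 °C, 5% CO2. IC50 as mean ± SD of three independent experiments.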

T1 sequence (Q03164 1-2718 limits assumed): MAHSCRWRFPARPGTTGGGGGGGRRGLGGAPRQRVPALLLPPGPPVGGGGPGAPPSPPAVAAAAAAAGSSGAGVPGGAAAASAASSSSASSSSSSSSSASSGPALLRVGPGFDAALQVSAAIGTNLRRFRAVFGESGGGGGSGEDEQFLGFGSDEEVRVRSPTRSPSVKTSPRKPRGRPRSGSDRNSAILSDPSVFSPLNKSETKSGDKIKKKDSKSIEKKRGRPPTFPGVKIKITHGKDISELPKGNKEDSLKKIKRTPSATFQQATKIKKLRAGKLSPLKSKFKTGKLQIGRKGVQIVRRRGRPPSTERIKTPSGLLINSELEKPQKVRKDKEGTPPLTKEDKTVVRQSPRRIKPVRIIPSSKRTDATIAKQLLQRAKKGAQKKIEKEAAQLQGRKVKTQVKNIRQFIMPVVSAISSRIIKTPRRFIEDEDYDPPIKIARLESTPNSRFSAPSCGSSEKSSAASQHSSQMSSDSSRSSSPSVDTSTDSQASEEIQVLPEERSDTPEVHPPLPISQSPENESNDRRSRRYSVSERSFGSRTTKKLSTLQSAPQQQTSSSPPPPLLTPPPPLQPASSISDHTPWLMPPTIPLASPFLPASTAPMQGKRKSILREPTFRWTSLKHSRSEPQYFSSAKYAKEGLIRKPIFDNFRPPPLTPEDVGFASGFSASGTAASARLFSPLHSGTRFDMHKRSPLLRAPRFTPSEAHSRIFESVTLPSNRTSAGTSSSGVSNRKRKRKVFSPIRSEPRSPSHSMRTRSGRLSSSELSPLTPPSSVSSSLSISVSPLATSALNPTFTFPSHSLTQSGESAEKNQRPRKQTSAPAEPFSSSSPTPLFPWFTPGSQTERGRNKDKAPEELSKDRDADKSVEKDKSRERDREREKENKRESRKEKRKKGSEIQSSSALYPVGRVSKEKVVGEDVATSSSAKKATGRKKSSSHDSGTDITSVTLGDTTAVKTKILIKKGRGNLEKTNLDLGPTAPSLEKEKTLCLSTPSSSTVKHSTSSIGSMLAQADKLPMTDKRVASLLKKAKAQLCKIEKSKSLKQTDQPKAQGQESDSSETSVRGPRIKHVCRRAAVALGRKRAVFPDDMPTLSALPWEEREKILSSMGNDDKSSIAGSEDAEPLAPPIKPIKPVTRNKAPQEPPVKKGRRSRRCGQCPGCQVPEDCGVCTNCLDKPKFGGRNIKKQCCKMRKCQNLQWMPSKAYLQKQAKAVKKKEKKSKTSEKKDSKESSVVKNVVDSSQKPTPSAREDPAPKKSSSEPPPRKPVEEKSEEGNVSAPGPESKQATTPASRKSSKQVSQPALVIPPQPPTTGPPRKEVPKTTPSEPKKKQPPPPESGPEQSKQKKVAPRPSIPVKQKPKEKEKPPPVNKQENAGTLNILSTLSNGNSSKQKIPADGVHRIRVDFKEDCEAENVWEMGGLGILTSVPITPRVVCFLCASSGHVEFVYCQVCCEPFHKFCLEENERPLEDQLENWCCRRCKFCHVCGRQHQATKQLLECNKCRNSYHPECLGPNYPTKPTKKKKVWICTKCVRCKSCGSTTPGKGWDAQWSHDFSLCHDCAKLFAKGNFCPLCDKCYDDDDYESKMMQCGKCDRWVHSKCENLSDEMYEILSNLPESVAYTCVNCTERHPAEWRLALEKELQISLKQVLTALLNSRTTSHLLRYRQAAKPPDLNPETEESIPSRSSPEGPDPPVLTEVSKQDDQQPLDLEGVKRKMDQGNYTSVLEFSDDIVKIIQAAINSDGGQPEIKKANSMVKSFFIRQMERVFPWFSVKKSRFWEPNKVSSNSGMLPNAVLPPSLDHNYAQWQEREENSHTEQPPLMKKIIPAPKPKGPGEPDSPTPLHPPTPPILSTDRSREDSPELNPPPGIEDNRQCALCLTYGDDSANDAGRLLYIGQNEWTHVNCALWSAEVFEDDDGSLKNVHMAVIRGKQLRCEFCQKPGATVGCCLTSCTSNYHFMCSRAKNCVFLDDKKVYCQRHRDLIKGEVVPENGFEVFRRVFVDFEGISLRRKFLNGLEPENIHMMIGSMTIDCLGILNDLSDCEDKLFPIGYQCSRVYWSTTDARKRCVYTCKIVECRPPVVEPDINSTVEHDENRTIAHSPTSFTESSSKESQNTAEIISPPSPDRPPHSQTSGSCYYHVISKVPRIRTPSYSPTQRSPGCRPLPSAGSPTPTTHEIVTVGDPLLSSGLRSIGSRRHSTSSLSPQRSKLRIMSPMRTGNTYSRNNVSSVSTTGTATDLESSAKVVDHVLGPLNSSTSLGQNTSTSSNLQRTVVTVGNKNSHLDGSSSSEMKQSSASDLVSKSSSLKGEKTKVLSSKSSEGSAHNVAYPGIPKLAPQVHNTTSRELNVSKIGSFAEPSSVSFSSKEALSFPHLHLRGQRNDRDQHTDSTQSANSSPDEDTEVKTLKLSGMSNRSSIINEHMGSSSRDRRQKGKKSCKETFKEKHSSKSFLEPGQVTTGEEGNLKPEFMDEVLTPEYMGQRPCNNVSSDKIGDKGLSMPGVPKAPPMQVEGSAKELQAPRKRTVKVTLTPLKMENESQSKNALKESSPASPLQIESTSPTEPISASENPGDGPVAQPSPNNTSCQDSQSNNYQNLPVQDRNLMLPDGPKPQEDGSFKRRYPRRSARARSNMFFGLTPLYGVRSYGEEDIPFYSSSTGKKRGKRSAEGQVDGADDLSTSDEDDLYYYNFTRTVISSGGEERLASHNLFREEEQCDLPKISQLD
T1 sequence (Q03164 2719-3969 limits assumed): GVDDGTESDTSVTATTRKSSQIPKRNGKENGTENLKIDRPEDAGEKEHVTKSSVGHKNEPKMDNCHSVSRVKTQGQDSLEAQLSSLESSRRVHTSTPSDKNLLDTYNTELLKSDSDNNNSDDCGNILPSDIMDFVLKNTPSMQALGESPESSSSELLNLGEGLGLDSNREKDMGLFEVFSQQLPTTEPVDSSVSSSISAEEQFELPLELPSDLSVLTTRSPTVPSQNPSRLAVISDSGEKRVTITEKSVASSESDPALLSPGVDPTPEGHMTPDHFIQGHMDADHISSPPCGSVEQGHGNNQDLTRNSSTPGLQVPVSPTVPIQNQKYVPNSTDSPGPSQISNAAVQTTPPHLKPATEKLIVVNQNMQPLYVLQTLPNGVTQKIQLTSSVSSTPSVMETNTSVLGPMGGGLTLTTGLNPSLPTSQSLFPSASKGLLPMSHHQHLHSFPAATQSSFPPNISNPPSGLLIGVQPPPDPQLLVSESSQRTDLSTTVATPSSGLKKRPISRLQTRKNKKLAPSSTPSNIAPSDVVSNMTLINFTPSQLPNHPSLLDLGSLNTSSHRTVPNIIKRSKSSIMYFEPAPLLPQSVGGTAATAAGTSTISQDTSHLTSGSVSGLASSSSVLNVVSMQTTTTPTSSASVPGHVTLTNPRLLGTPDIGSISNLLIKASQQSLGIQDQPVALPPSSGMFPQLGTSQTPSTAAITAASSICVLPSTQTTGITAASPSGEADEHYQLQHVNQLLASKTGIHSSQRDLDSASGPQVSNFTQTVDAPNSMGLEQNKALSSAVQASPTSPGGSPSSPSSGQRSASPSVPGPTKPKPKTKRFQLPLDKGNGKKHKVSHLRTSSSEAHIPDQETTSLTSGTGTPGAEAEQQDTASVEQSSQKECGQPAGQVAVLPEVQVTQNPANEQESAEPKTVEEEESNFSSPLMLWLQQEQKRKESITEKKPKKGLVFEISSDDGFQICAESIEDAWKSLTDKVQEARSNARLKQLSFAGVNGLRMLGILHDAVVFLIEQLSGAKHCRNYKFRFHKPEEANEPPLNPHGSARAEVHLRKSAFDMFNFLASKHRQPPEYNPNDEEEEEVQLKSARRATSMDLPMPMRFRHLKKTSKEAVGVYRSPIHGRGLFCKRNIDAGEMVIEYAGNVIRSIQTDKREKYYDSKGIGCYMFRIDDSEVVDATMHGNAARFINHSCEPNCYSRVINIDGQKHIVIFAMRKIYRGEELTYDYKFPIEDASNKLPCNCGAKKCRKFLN
Chain of Protein arginine N-methyltransferase 5 (O14744 whole entry): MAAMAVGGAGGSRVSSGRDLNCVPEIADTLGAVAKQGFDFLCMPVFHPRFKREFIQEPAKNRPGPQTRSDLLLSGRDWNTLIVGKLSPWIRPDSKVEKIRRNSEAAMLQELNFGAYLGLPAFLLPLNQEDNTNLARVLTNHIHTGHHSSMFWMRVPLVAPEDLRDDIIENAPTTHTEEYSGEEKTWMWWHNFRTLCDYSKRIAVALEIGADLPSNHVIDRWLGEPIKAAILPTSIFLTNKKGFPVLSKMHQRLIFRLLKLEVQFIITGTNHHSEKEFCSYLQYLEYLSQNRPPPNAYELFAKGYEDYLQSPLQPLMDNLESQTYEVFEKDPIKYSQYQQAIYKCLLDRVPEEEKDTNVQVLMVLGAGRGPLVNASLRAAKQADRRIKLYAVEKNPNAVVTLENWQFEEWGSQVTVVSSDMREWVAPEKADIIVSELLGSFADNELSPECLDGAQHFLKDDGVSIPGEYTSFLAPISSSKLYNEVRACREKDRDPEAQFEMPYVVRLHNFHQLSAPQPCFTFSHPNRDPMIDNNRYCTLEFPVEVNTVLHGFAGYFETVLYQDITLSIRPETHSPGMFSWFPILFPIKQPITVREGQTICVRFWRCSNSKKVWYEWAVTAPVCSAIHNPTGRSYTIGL

With `CN1CCN(c2cc(F)c(-c3ccc(C(=O)N(C)C)cc3)cc2Nc2ncnc(Cl)c2N)CC1` the inhibition in vivo at 40 mg/kg (MV4-11 [1]) was 36.4%, the CLH [2] was 14.1 µL/min/mg and the inhibition in vivo at 80 mg/kg (MV4-11 [3]) was 53.6%. The half-life [4] was 4.94 h, the IC50 [5] was > 100000 nM and the inhibition [6] was “Active”. The CLH [7] was 15 µL/min/mg, the IC50 [8] was > 100000 nM and the IC50 [9] was 29 nM. It also gave an MRT [10] of 1.18 h, an AUC(0-inf) [11] of 1740 ng·h/mL and an IC50 [12] of 780 nM. The IC50 (HUVEC) was > 100000 nM.
